Measurements as given in ChEMBL document CHEMBL1667819, “Aminopyridinecarboxamide-based inhaled IKK-2 inhibitors for asthma and COPD: Structure-activity relationship” (Bioorg Med Chem, 2011).

What was measured:
PBMC = experiment: Inhibition of LPS-stimulated TNFalpha release in human PBMC; assay type: functional, cell-based
Outline: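 PBMC were Ficoll-isolated from heparinized blood of healthy donors and plated at 2.5 × 10⁵ cells/well in RPMI 1640 with 5% FBS and penicillin–streptomycin. Cells were preincubated with compound for 1 h, then stimulated with LPS (20 ng/ml) for 16 h. Supernatant TNFα was measured by ELISA, and IC50 is the mean of ≥3 experiments.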

[1] = molecular target: T1, Inhibitor of nuclear factor kappa-B kinase subunit beta (Homo sapiens) (UniProt O14920); experiment: Binding affinity to human recombinant IKK2 assessed as half life
T1 sequence (whole entry): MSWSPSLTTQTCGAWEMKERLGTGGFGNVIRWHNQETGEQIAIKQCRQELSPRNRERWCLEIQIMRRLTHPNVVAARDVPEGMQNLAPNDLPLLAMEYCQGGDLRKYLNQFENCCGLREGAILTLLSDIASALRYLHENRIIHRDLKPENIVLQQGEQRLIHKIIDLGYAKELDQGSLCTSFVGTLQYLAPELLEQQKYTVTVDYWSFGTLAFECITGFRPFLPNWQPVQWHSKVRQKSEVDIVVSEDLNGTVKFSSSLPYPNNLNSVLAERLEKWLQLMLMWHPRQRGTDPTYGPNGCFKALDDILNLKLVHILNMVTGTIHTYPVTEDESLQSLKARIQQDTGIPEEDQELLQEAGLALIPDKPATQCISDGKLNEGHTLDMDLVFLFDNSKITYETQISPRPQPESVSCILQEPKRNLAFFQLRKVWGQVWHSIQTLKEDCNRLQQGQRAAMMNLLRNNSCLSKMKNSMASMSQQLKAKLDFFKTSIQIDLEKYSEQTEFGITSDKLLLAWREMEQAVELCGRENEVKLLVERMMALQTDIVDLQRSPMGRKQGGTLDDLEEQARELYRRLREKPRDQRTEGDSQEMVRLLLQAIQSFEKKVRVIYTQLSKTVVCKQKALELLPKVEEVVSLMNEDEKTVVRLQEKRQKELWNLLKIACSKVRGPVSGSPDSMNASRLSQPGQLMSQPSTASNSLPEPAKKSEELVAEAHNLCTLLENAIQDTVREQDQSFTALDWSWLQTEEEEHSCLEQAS

[2] = molecular target: T1, Inhibitor of nuclear factor kappa-B kinase subunit beta (Homo sapiens); experiment: Binding affinity to human IKK2 in PBMC assessed as half life by cell-based assay
Outline: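 Cryopreserved PBMC were thawed and plated, then exposed to compound for 1 h. Compound was removed by four spin-and-aspirate washes, and an unwashed plate served as control. Loss of inhibition after washout gave the cellular half-life.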

[3] = Half life in human liver microsomes
[4] = molecular target: Voltage-gated inwardly rectifying potassium channel KCNH2 (Homo sapiens, UniProt Q12809); experiment: Displacement of dofetilide from human ERG transfected in HEK293 cells by fluorescence polarization assay
Outline: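 Competition binding used membranes from HEK-293 cells transfected with hERG. Test compound competed with Cy3B-tagged N-desmethyl dofetilide for channel binding, with fluorescence polarization read-out. Values are given as % of effect.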

[5] = molecular target: T2, Inhibitor of nuclear factor kappa-B kinase subunit beta (Homo sapiens, UniProt O14920); experiment: Inhibition of human recombinant IKK2
T2 sequence (O14920 whole entry): T1 sequence (whole entry)

Sequence of Voltage-gated inwardly rectifying potassium channel KCNH2 (Q12809 whole entry): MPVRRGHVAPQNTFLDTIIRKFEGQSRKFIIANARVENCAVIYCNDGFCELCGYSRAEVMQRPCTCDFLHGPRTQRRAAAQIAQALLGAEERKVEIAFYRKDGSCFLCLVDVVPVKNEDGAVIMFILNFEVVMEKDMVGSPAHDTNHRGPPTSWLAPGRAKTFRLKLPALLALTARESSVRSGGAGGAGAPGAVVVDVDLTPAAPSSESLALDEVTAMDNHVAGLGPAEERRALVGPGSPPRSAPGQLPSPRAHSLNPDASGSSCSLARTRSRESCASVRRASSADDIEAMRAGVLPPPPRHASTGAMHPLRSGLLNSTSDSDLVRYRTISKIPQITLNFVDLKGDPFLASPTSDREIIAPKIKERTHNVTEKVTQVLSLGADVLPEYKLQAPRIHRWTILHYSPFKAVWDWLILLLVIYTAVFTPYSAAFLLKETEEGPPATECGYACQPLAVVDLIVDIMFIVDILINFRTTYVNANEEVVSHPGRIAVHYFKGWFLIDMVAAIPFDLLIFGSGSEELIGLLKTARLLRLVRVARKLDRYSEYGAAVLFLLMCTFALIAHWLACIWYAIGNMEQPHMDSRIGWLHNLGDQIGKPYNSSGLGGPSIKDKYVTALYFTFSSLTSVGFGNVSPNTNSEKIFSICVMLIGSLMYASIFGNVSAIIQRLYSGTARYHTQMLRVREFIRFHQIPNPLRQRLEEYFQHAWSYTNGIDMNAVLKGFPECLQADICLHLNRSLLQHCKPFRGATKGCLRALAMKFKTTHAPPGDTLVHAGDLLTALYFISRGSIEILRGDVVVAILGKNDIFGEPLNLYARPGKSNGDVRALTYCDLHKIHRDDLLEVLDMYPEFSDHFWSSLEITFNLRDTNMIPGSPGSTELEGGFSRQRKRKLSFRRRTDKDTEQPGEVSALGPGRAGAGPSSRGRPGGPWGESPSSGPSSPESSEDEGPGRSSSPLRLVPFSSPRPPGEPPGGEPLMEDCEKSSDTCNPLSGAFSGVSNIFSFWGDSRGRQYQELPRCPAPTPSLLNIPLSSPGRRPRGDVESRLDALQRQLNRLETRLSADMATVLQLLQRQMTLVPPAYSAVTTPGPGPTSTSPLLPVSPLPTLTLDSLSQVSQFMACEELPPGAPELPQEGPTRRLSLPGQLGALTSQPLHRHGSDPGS

SMILES | T1/2 [1] [h] | T1/2 [2] [h] | half-life ([3]; liver microsomes) [min] | IC50 [5] [nM] | half-life ([3]; microsomes) [min] | IC50 (PBMC) [nM] | inhibition (INH) [4] [%]
COCCNC(=O)Cn1cc(CN2CCN(c3cc(C(=O)Nc4ccc5c(c4)-c4c(c(C(N)=O)nn4-c4ccc(F)cc4)CC5)c(Cl)cn3)CC2)cn1 | 6 | > 4 | 3 | 1.3 | – | 10 | 58
CCOC(=O)Cn1cc(CN2CCN(c3cc(C(=O)Nc4ccc5c(c4)-c4c(c(C(N)=O)nn4-c4ccc(F)cc4)CC5)c(Cl)cn3)CC2)cn1 | 5 | > 4 | 3 | 1 | – | 6 | 95
CCOC(=O)Cn1cc(CN2CCN(c3cc(C(=O)Nc4ccc5c(c4)-c4c(c(C(N)=O)nn4-c4cccc(F)c4)CC5)c(Cl)cn3)CC2)cn1 | 5 | > 4 | 3 | 5 | – | 9 | 78
CCOC(=O)CCn1cc(CN2CCN(c3cc(C(=O)Nc4ccc5c(c4)-c4c(c(C(N)=O)nn4-c4ccc(F)cc4)CC5)c(Cl)cn3)CC2)cn1 | 6 | > 4 | 3 | 4.7 | – | 14 | 90

More lines, main results first:

T1/2 [1] [h] | T1/2 [2] [h] | half-life ([3]; liver microsomes) [min] | IC50 [5] [nM] | half-life ([3]; microsomes) [min] | SMILES | IC50 (PBMC) [nM] | inhibition (INH) [4] [%]
4 | > 4 | 3 | 2.8 | – | COCCCn1cc(CN2CCN(c3cc(C(=O)Nc4ccc5c(c4)-c4c(c(C(N)=O)nn4-c4ccc(F)cc4)CC5)c(Cl)cn3)CC2)cn1 | 16 | 76
5 | > 4 | – | 2.2 | 9 | NC(=O)c1nn(-c2ccc(F)cc2)c2c1CCc1ccc(NC(=O)c3cc(N4CCN(Cc5cnn(CCCO)c5)CC4)ncc3Cl)cc1-2 | 15 | 49
